From ChEMBL document CHEMBL1177719 (J Med Chem, 2010)
Calls of active or inactive are those of the source. The rule behind the calls is not given here.

Key:
[1] = Antioxidant activity assessed as nitric oxide scavenging activity at 60 uM; format: functional
How it was run: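 Compounds diluted tenfold in PBS and incubated with sodium nitroprusside (final compound 60 μM, SNP 5 mM) for 3 h at room temperature. Nitrite measured by Griess reagent, absorbance 540 nm. % inhibition given as average of triplicates ± standard deviation.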

[2] = target: T1, Prostaglandin G/H synthase 2 (Homo sapiens, UniProt P35354); assay: Inhibition of human recombinant COX2 assessed as PGE2 production after 10 mins by ELISA
T1 sequence (P35354 whole entry): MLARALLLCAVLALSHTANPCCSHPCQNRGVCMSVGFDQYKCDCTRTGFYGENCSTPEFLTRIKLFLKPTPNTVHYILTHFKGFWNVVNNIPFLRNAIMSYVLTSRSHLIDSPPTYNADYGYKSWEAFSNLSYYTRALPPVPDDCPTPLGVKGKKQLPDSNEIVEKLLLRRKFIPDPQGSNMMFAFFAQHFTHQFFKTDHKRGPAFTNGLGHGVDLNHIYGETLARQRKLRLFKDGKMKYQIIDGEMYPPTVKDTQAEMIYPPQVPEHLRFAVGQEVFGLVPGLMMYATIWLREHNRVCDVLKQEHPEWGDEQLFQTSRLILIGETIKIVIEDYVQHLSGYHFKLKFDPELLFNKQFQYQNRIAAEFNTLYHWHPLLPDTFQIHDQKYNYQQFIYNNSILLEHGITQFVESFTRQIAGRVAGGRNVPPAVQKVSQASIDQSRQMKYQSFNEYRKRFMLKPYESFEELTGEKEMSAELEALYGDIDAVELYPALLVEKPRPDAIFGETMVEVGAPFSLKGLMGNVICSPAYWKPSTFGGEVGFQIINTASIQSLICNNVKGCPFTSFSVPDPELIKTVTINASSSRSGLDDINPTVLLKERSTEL

[3] = target: T2, Nitric oxide synthase, inducible (Mus musculus) (UniProt P29477); assay: Inhibition of iNOS-mediated nitric oxide production in LPS-stimulated mouse RAW 264.7 cells at 34 uM pretreated 30 mins before LPS challenge measured after 20 hrs by Griess reaction method relative to control; format: cell-based
T2 sequence (whole entry): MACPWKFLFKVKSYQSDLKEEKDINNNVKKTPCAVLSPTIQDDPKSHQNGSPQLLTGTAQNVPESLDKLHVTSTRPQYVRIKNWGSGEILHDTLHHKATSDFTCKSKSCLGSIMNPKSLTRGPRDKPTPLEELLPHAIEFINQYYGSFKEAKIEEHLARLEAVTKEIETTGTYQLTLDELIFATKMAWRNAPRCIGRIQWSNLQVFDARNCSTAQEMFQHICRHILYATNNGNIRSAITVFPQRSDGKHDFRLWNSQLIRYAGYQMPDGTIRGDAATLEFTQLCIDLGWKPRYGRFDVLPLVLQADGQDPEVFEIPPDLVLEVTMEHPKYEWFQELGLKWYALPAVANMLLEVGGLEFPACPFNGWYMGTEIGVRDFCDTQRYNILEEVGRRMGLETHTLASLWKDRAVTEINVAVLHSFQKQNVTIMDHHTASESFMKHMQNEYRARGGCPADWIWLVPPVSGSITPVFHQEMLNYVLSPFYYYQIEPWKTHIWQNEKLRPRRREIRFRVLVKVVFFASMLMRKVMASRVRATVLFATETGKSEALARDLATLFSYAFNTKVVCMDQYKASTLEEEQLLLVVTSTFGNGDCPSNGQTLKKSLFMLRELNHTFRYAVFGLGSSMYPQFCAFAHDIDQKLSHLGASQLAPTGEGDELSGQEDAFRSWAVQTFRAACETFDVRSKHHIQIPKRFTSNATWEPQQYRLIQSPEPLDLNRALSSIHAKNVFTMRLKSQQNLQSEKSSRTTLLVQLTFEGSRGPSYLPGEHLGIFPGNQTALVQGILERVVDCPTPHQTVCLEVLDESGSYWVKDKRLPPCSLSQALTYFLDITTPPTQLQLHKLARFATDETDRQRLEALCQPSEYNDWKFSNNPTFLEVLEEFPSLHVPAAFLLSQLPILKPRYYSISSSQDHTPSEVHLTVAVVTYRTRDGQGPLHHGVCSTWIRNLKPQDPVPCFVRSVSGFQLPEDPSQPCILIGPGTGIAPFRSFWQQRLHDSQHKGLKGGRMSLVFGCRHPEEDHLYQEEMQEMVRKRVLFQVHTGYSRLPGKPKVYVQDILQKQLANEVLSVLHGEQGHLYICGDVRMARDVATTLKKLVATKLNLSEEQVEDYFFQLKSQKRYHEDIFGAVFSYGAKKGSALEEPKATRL

RAW264.7 [4] = assay: Inhibition of LPS-induced iNOS expression in mouse RAW264.7 cells at 34 uM treated 15 mins before LPS challenge measured after 18 hrs by Western blotting; format: functional, cell-based
How it was run: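 RAW 264.7 cells pretreated 15 min with compound (34 μM), then LPS 1 μg/mL for 18 h. Lysates (30 μg protein) run on 8% SDS-PAGE and transferred to PVDF. Blocked in 5% milk/TBST, probed for iNOS and COX-2 with HRP secondary, ECL detection, β-actin internal control. Band density relative to LPS-treated control; duplicate experiments.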

RAW264.7 [5] = assay: Inhibition of LPS-induced COX2 expression in mouse RAW264.7 cells at 34 uM treated 15 mins before LPS challenge measured after 18 hrs by immunoblotting; format: functional, cell-based
How it was run: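 RAW 264.7 cells pretreated with samples 15 min, then LPS 1 μg/mL for 18 h. Lysates (30 μg protein) run on 8% SDS-PAGE, transferred to PVDF, probed with primary and HRP secondary antibodies, ECL detection. β-actin internal control; band density quantified relative to the LPS-only control; duplicate experiment.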

HEK293 = assay: Inhibition of TNF-alpha-induced NF-kappaB activity expressed in HEK293 cells at 34 uM after 48 hrs by luciferase reporter gene assay relative to control; format: cell-based
How it was run: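 Stably transfected 293 cells carrying an NFκB response element–luciferase reporter, exposed to TNFα plus compound for 48 h, then assayed for luciferase. Activity expressed as % of TNFα-treated control. IC₅₀ from five serial dilutions, mean of two experiments.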

Row | SMILES | Activity [1] | IC50 [2] | inhibition [3] | inhibition (RAW264.7 [4]) | inhibition (RAW264.7 [5]) | inhibition (HEK293)
1 | O=S(=O)([O-])Oc1cc(O)cc(/C=C/c2ccc(O)cc2)c1.[K+] | 24.7% | 7.53 µM | 41% | Active | inactive | 33%
2 | O=S(=O)([O-])Oc1ccc(/C=C/c2cc(O)cc(O)c2)cc1.[K+] | 10.3% | 8.95 µM | 56.8% | Active | inactive | 64%
3 | O=S(=O)([O-])Oc1cc(/C=C/c2ccc(O)cc2)cc(OS(=O)(=O)[O-])c1.[K+].[K+] | 1.2% |  | 4.8% |  | inactive | 42.5%
4 | O=S(=O)([O-])Oc1ccc(/C=C/c2cc(OS(=O)(=O)[O-])cc(OS(=O)(=O)[O-])c2)cc1.[K+].[K+].[K+] | 1.6% |  | 24.8% |  | inactive | 36.7%
